In the library only some 2.2% were active in any assay of this set; here they are far more common.
PvdQ acylase: P. aeruginosa PvdQ acylase inhibition. purified PvdQ acylase, fluorescence plate reader. inhibition, % at 10 µM. 340,000 compounds, 0.063% hits; in the data active = inhibition above about 30%, passing the limit was not always enough;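 note: 0% = vehicle neutral wells and 100% = reference inhibitor wells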
PHOSPHO1 block: blocks human PHOSPHO1 phosphatase activity; Q8TCT1; recombinant PHOSPHO1, absorbance phosphatase assay; inhibition, % at 13.3 µM; 290,000 compounds, 1.1% hits; AID 1565; in the data active = inhibition above about 60%
Target sequence (Q8TCT1 whole entry, looked up): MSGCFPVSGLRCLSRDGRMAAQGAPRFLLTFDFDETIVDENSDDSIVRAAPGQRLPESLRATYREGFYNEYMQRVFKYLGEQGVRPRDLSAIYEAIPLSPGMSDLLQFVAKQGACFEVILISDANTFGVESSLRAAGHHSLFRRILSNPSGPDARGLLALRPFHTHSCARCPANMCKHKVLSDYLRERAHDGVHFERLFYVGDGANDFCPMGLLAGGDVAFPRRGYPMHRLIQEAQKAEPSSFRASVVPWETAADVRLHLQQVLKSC
CR mimetic SO: lowers age-related superoxide in aged yeast cells. superoxide response (% of plate mean), % at 10 µM. 330,000 compounds, 0.18% hits. AID 2690. S. cerevisiae aged cells, superoxide DHE fluorescence; active compounds read low;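 active = superoxide response under a set limit, about three screen SD below normal, cut at about 65% in these data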;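 note: yeast aged for seven days with compound at 30 °C before DHE staining; 100% = average MFI of all compound-treated wells on the plate with controls excluded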
VIM-2 inhibitor: inhibitors of Pseudomonas aeruginosa VIM-2 metallo-beta-lactamase; AID 1527; inhibition, % at 5.6 µM; purified VIM-2, nitrocefin hydrolysis, epi-absorbance fluorescence; 290,000 compounds, 0.89% hits;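 active = inhibition above the mean of all tested compounds plus 3 SD, cutoff set per screening run, cut at about 7.5% in these data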;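 note: red hydrolysis product quenches plate fluorescence so inhibitors raise well fluorescence; 0% = enzyme with DMSO and 100% = DMSO without enzyme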
IMP-1 inh: blocks Pseudomonas aeruginosa IMP-1 metallo-beta-lactamase. inhibition, % at 5.6 µM. AID 1556. 290,000 compounds, 0.45% hits. purified IMP-1, nitrocefin hydrolysis, epi-absorbance fluorescence;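 active = inhibition above the mean plus 3 SD of all compounds in the same screening run, cut at about 4.5% in these data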;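 note: 0% = IMP-1 with DMSO and 100% = DMSO wells lacking enzyme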
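System – purified recombinant IMP-1 beta-lactamase · Input – IMP-1 dispensed at 0.2 nM · Timing – 15 min preincubation plus 25 min reaction at 25 °C · Signal – Epi-absorbance fluorescence, 480 nm excitation, 530 nm emission · Measure – percent IMP-1 inhibition derived from blank-referenced optical density · Controls – Enzyme-plus-DMSO low control, enzyme-free DMSO high control · Replication – singlicate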
An asterisk follows results filed as active; / = no result given.

SMILES	PvdQ acylase	PHOSPHO1 block	CR mimetic SO	VIM-2 inhibitor	IMP-1 inh
CCOC(=O)C1=CN(Cc2ccco2)S(=O)(=O)N(C)C1c1ccc2ccccc2c1 (stereo not drawn)	-4.9	/	109.2	/	/
COc1ccc(C(=O)CSc2nnc(-c3cnccn3)n2Cc2ccco2)cc1	4.5	55.2	98.7	-2.9	-2.4
Cc1sc(-n2c(C)cc(/C=N/n3cnnc3)c2C)c(C#N)c1C	-9.4	84.3*	81.5	-2.5	-3.6
COc1ccccc1C(=O)NNC(=O)c1cccc(F)c1	0.0	-2.4	93.2	-3.5	-3.5
O=C(NC(=S)Nc1ccc(Cc2ccncc2)cc1)c1ccccc1Cl	-6.8	3.6	80.0	-2.0	-2.4
COc1ccc(-c2nc(=S)[nH][nH]2)cc1OC	-9.5	40.3	102.6	-3.1	-4.0
C#CC(=O)CC1(CN(Cc2ccccc2)C(=O)OC(C)(C)C)CCCCC1	-8.4	/	/	/	/
O=C(Nc1ccc2nc(-c3ccco3)c(-c3ccco3)nc2c1)N1CCN(c2ccccn2)CC1	9.5	97.7*	89.9	-3.8	-1.7
CCOC(=O)N1CCC(NC(=O)c2cc3c(-c4ccccc4F)nn(C)c3s2)CC1	-8.4	-13.9	97.4	-0.6	-1.8
S=c1[nH]nc(-c2cnccn2)n1-c1ccccc1	8.1	-26.6	119.7	2.7	-2.9
c1csc(-c2nn3cnnc3c3ccccc23)c1	-5.8	-101.8	86.3	11.9*	-2.8
O=c1[nH][nH]c(=S)n1-c1ccccc1C(F)(F)F	/	90.4*	/	-3.6	-3.1
O=C1CC[C@@H](CN(Cc2ccccc2)Cc2cn[nH]c2-c2cc3ccccc3o2)N1	5.2	32.5	120.3	-2.7	-3.0
Cc1ccc(S(=O)(=O)N2CCOC2CNC(=O)C(=O)NCC(C)C)cc1 (stereo not drawn)	6.6	61.6*	99.1	-2.4	-1.8
O=C1c2ccccc2S(=O)(=O)c2cc(N3CCc4ccccc4C3)ccc21	/	/	99.6	/	/
Cc1c(C(=O)OC(C)C(=O)N(C)Cc2ccccc2)oc2ccccc12 (stereo not drawn)	-6.3	/	96.9	/	/
CCOc1ccc(N=C2Sc3nc4ccc(C)cc4cc3CN2CCOC)cc1	-3.8	-21.9	105.6	-3.9	-1.0
Brc1ccc(-c2nn3c(-c4ccco4)nnc3s2)o1	-4.6	99.4*	94.0	-0.6	-4.9
Cc1ccnc(NC(=O)CCc2c(C)nc3ncnn3c2C)c1	-3.9	63.9*	66.8	-2.3	1.3
COc1ccc(CCn2c(=N)c(C(=O)NCC3CCCO3)cc3c(=O)n4ccccc4nc32)cc1 (stereo not drawn)	5.4	23.5	96.1	5.3	-0.6
CCOC(=O)CSc1nnc2c3ccccc3n(CC)c2n1	-9.0	24.7	112.0	7.9*	-2.7
COc1ccc(CCN2CC(C(=O)OCc3ccccc3Cl)CC2=O)cc1OC (stereo not drawn)	-3.4	/	/	/	/
CCOC(=O)COc1cc2c3c(c(=O)oc2cc1C)CCCC3	-16.8	6.3	93.6	2.3	0.7
CCN1CCN(C(=S)c2ccc(Cl)cc2)CC1	-6.6	94.5*	104.6	-2.7	2.2
CCN(c1ccccc1)S(=O)(=O)c1ccc(Cl)c(NC(=O)CN(C)C2CCN(C)CC2)c1	-8.7	22.5	101.7	-1.3	-1.4
SMILES	PvdQ acylase	PHOSPHO1 block	CR mimetic SO	VIM-2 inhibitor	IMP-1 inh
COc1ccc(C2NC(=O)C(C#N)=C(S)N2c2ccc(C)cc2)cc1OC (stereo not drawn)	6.5	57.8	77.7	-1.9	-3.8
CCCCNC(=O)OCC(CC)NC(=O)OC(C)C (stereo not drawn)	-18.8	20.3	100.7	-1.4	-2.7
CC(=O)N(CCCNC(=O)c1ccccc1)C(=O)c1ccccc1	-0.5	/	/	/	/
CCOc1ccccc1C1C(C#N)=C(N)SC(N)=C1C#N	-17.4	69.5*	86.0	-2.4	-1.1
Cc1cc(C(=O)CSc2nnc(Nc3ccccc3F)s2)c(C)n1CC1CCCO1 (stereo not drawn)	5.3	93.5*	/	2.1	0.1
Cc1nc2ccc(S(=O)(=O)NCC(=O)NCCc3ccc(Cl)cc3)cc2s1	-4.0	70.0*	116.3	-1.0	-1.9
CN(C)S(=O)(=O)n1cc(/C=C(\NC(=O)c2ccccc2Cl)C(=O)NCCN2CCOCC2)c2ccccc21	-6.3	64.9*	98.3	-4.8	-3.3
Cc1ccc(OCCn2cnc3c2c(=O)n(C)c(=O)n3C)cc1	-0.5	22.8	103.2	-2.9	-2.9
O=C(c1ccc2c(=O)n(C3CCCC3)c(=S)[nH]c2c1)N1CCc2ccccc21	-1.5	62.6*	114.3	-4.3	-1.3
COc1ccc(-n2nc([N+](=O)[O-])c(=NCCCN3CCCC3=O)n2O)cc1	-1.8	61.2*	92.2	0.5	0.5
COc1ccc(-n2c(-c3cnccn3)n[nH]c2=S)cc1	-5.5	94.5*	90.7	-2.7	-0.7
CCOC(=O)CSC1=C(C#N)C(=O)NC(c2ccc(OC)cc2)S1 (stereo not drawn)	-8.7	87.4*	96.8	0.6	-2.7
COc1ccc(CN2CCCC(C(=O)c3cccc(OC(C)C)c3)C2)cc1Cn1cccn1 (stereo not drawn)	32.9*	40.8	104.8	-6.0	-2.1
COc1ccc(OC)c2c1C(=O)C(Cl)=C(Cl)C2=O	4.6	20.0	131.9	8.3*	-1.6
Cc1cc(C(=O)O)ccc1-c1ccc(/C=C2\SC(=O)N(CC(=O)Nc3ccc4c(c3)OCO4)C2=O)o1	-18.2	-97.0	116.8	0.2	8.0*
CN1CCN(c2ccc(NC(=O)c3ccc(Oc4ccccc4)cc3)cc2)CC1	-6.4	13.0	99.4	8.3*	-3.5
Cn1c(-c2ccccc2)c(C(=O)CCl)c2ccccc21	6.3	8.8	/	-0.4	-2.4
NC(=O)NCCC1=CCCCC1	-2.8	28.0	103.6	-2.6	-1.5
COc1ccc(CN2CCN(Cc3ccc4cc(F)ccc4n3)CC2CCO)c(C)c1C (stereo not drawn)	-9.6	39.0	111.3	-2.1	-1.7
N#Cc1c(NC(=O)c2ccc([N+](=O)[O-])o2)sc2c1CCC2	-2.2	23.0	103.6	-0.5	-3.1
CCN1CCN(Cc2c3ccccc3cc3ccccc23)CC1	-4.6	-11.0	105.7	3.0	-1.2
O=[N+]([O-])c1ccc(-c2cccnc2)cc1	48.8*	/	/	/	/
Cc1ccc(C(C)C)cc1OCC(=O)NCCCn1ccnc1	-19.8	/	103.2	/	/
Cn1c(CSc2nc3ccccc3s2)nc2ccccc21	-13.8	7.1	80.7	-2.2	-3.6
Cc1cc(C)c(C#N)c(Nc2cccc(C)c2C)n1	-21.8	14.1	105.1	0.3	-4.4
COc1ccc2[nH]c(=O)c3c(c2c1)OC(C)(C)C=C3	3.3	13.7	100.1	-1.5	39.2*
CCOC(=O)CCc1c(C)nc2cc(-c3ccc(Cl)cc3)[nH]n2c1=O	-27.1	38.9	89.0	-0.7	-2.3
OCCN(CCO)c1ncnc2c1sc1nc(N3CCOCC3)c3c(c12)CCCC3	-1.7	22.1	100.9	9.0*	-2.5
CN(C(=O)CSc1nc2ccc(Cl)cc2[nH]1)C1CCS(=O)(=O)C1 (stereo not drawn)	5.8	/	105.9	/	/

Compound activity (PubChem BioAssay)
